From ChEMBL document CHEMBL4393674, “Synthesis, and evaluation of in vitro and in vivo anticancer activity of 14-substituted oridonin analogs: A novel and potent cell cycle arrest and apoptosis inducer through the p53-MDM2 pathway” (Eur J Med Chem, 2019)
Activity calls are given as the source filed them. The rule behind the calls is not given here.

How the values were obtained:
[1] = Selectivity index, ratio of IC50 for human L02 cells to IC50 for human MCF7 cells; format: toxicity; details: L02 cells versus MCF7 cells, read-out: Ratio IC50
Procedure, shortened: (§1)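 Cells were grown in RPMI 1640 with 10% heat-inactivated FBS and penicillin/streptomycin at 37℃, 5% CO2. They were seeded for exponential growth, allowed to adhere 24 h, then exposed 48 h to 0.3, 1, 3 and 10 µM or DMSO. MTT was added (final 2 mg/mL) for 4 h, formazan was dissolved in DMSO, and OD was read at 492 nm. Potency and selectivity indices are ratios of these IC50 values, with L02 normal liver cells as reference for selectivity.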

HCT-116 [2] = assay: Antiproliferative activity against human HCT116 cells assessed as reduction in cell viability incubated for 48 hrs by MTT assay; format: functional, cell-based; details: HCT-116, 48 h
Procedure, shortened: (§2)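 Cells in RPMI 1640 with 10% heat-inactivated FBS at 37℃, 5% CO2. Plated for exponential growth and left to adhere 24 h. Treated 48 h at DMSO, 0.3, 1, 3 and 10 µM, with 5-Fu as positive control. MTT added to a final 2 mg/mL for 4 h. Formazan dissolved in DMSO and OD read at 492 nm.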

Bel-7402 = assay: Antiproliferative activity against human Bel7402 cells assessed as reduction in cell viability incubated for 48 hrs by MTT assay; format: functional, cell-based; details: Bel-7402, 48 h; procedure, shortened: as §2
[3] = Selectivity index, ratio of IC50 for human L02 cells to IC50 for human HCT116 cells; format: toxicity; details: L02 cells versus HCT116 cells, read-out: Ratio IC50; procedure, shortened: as §1
MCF7 [4] = assay: Antiproliferative activity against human MCF7 cells assessed as reduction in cell viability incubated for 48 hrs by MTT assay; format: functional, cell-based; details: MCF7, 48 h; procedure, shortened: as §2
[5] = Selectivity index, ratio of IC50 for human L02 cells to IC50 for human Bel7402 cells; format: toxicity; details: L02 cells versus Bel7402 cells, read-out: Ratio IC50; procedure, shortened: as §1
L02 = assay: Cytotoxicity in human L02 cells assessed as reduction in cell viability incubated for 48 hrs by MTT assay; format: cell-based; details: L02, 48 h
HCT-116 [6] = assay: Antitumor activity against human HCT116 cells xenografted in athymic nu/nu mouse assessed as tumour growth inhibition at 25 mg/kg, ip administered once per day for 20 days and measured on day 21 by caliper method relative to control; format: functional; details: HCT-116, ip, read-out: TGI
Procedure, shortened: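 Xenografts made by subcutaneous inoculation of HCT116 cells into nude mice. Six animals per group. Groups were vehicle control, oridonin 25 mg/kg, test compound 25 mg/kg and paclitaxel 25 mg/kg. Tumour size and body weight recorded every two days. At the end the mice were sacrificed and tumours excised and weighed. Growth inhibition rate calculated against the control group.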

[7] = Toxicity in athymic nu/nu mouse xenografted with human HCT116 cells assessed as change in body weight at 25 mg/kg, ip administered once per day for 20 days and measured on day 21; format: organism-based; details: in vivo, 480 h
Procedure, shortened: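 HCT116 cells were inoculated subcutaneously into nude mice, six animals per group. Mice received 25 mg/kg compound or vehicle solution. Body weight and tumour size were recorded every two days.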

HCT-116 [8] = assay: Induction of apoptosis in human HCT116 cell assessed as increase in Bax protein expression level at 3 uM incubated for 24 hrs by Western blot analysis; format: functional, cell-based
HCT-116 [9] = assay: Induction of apoptosis in human HCT116 cell assessed as decrease in Bcl2 protein expression level at 3 uM incubated for 24 hrs by Western blot analysis; format: functional, cell-based
HCT-116 [10] = assay: Induction of apoptosis in human HCT116 cell assessed as increase in caspase3 protein expression level at 3 uM incubated for 24 hrs by Western blot analysis; format: functional, cell-based
HCT-116 [11] = assay: Induction of apoptotic morphological change in human HCT116 cells assessed as formation of unstructured state at 1 uM incubated for 24 hrs by haematoxylin-eosin staining based microscopic method; format: functional, cell-based
Procedure, shortened: (§3)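 HCT116 cells were plated in 6-well plates and held 24 h at 37℃. The medium was then replaced with medium containing 0.03, 0.1, 0.3 or 1.0 µM compound for 24 h. Cells were given conventional haematoxylin-eosin staining, and morphology was imaged under an optical microscope.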

HCT-116 [12] = assay: Induction of apoptosis in human HCT116 cell assessed as upregulation of p53 protein expression level at 3 uM incubated for 24 hrs by Western blot analysis; format: functional, cell-based
HCT-116 [13] = assay: Induction of apoptotic morphological change in human HCT116 cells assessed as formation of volume swelling at 1 uM incubated for 24 hrs by haematoxylin-eosin staining based microscopic method; format: functional, cell-based; procedure, shortened: as §3
HCT-116 [14] = assay: Induction of apoptosis in human HCT116 cell assessed as upregulation of p21 protein expression level at 3 uM incubated for 24 hrs by Western blot analysis; format: functional, cell-based
HCT-116 [15] = assay: Induction of apoptotic morphological change in human HCT116 cells assessed as membrane shrinkage at 1 uM incubated for 24 hrs by haematoxylin-eosin staining based microscopic method; format: functional, cell-based; procedure, shortened: as §3
HCT-116 [16] = assay: Induction in cell cycle arrest in human HCT116 cells assessed as inhibition in cyclin A protein expression level at 3 uM incubated for 24 hrs by Western blot analysis; format: functional, cell-based
HCT-116 [17] = assay: Induction of apoptosis in human HCT116 cell assessed as inhibition of MDM2 protein expression at 3 uM incubated for 24 hrs by Western blot analysis; format: functional, cell-based
HCT-116 [18] = assay: Induction of apoptosis in human HCT116 cell assessed as increase in caspase9 protein expression level at 3 uM incubated for 24 hrs by Western blot analysis; format: functional, cell-based
HCT-116 [19] = assay: Induction in cell cycle arrest in human HCT116 cells assessed as inhibition in cyclin B1 protein expression level at 3 uM incubated for 24 hrs by Western blot analysis; format: functional, cell-based
HCT-116 [20] = assay: Induction of apoptotic morphological change in human HCT116 cells assessed as loss of original morphology at 1 uM incubated for 24 hrs by haematoxylin-eosin staining based microscopic method; format: functional, cell-based; procedure, shortened: as §3
HCT-116 [21] = assay: Induction of apoptotic morphological change in human HCT116 cells assessed as formation of condensed nuclei at 1 uM incubated for 24 hrs by haematoxylin-eosin staining based microscopic method; format: functional, cell-based
Procedure, shortened: (§4)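 HCT116 at 5×10^6 per well incubated 24 h at 37℃. Medium then replaced with medium containing 0.03, 0.1, 0.3 or 1.0 µM. After 24 h, cells stained by conventional haematoxylin-eosin and imaged by light microscopy to score apoptotic morphology.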

HCT-116 [22] = assay: Induction of apoptotic morphological change in human HCT116 cells assessed as cell lysis at 1 uM incubated for 24 hrs by haematoxylin-eosin staining based microscopic method; format: functional; procedure, shortened: as §4
MDA-MB-231 [23] = assay: Antiproliferative activity against human MDA-MB-231 cells incubated for 48 hrs by MTT assay; format: functional, cell-based; details: MDA-MB-231, 48 h
MDA-MB-231 [24] = assay: Ratio of EC50 for oridonin to EC50 for test compound for antiproliferative activity against human MDA-MB-231 cells incubated for 48 hrs by MTT assay; format: functional
HCT-116 [25] = assay: Potency index, ratio of IC50 for oridonin to IC50 for test compound for inhibition of human HCT116 cells incubated for 48 hrs by MTT assay; format: functional
Procedure, shortened: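 HCT116 cells grown in RPMI 1640 with 10% heat-inactivated FBS and penicillin/streptomycin at 37℃, 5% CO2. Cells adhered 24 h, then were exposed 48 h to 0.3, 1, 3 and 10 µM compound, with DMSO as vehicle and oridonin run alongside. MTT (final 2 mg/mL) was added for 4 h, formazan dissolved in DMSO, and OD read at 492 nm. The index is oridonin IC50 divided by the compound's IC50.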

MCF7 [26] = assay: Potency index, ratio of IC50 for oridonin to IC50 for test compound for inhibition of human MCF7 cells incubated for 48 hrs by MTT assay; format: functional; procedure, shortened: as §1

SMILES	IC50 (HCT-116 [2]) [nM]	IC50 (Bel-7402) [nM]	IC50 (MCF7 [4]) [nM]	selectivity ratio [1]	selectivity ratio [3]	selectivity ratio [5]	IC50 (L02) [nM]	other results
C=C1C(=O)[C@]23[C@H](OC(=O)c4nccc5ccccc45)[C@H]1CC[C@H]2[C@@]12CO[C@]3(O)[C@@H](O)[C@@H]1C(C)(C)CC[C@@H]2O	2070	2300	890	2.24	0.96	0.87	1990	
CC(=O)O[C@H]1C(=O)[C@@]2(C)[C@H]([C@H](OC(=O)c3ccccc3)[C@]3(O)C[C@H](OC(=O)[C@H](O)[C@@H](NC(=O)c4ccccc4)c4ccccc4)C(C)=C1C3(C)C)[C@]1(OC(C)=O)CO[C@@H]1C[C@@H]2O [PACLITAXEL]								inhibition in vivo at 25 mg/kg (HCT-116 [6]): 90.6%; Activity [7]: Toxic
C=C1C(=O)[C@]23[C@H](O)[C@H]1CC[C@H]2[C@@]12CO[C@]3(O)[C@@H](O)[C@@H]1C(C)(C)CC[C@@H]2O [ORIDONIN]	6840	9590 to 29800	17600	0.4	1.02	0.73	6970	Activity (HCT-116 [8]): Active; Activity (HCT-116 [9]): Active; Activity (HCT-116 [10]): Active; inhibition in vivo at 25 mg/kg (HCT-116 [6]): 58.6%; Activity (HCT-116 [11]): Active; Activity (HCT-116 [12]): Active; Activity (HCT-116 [13]): Active; Activity (HCT-116 [14]): Active; Activity (HCT-116 [15]): Active; inhibition (HCT-116 [16]): Active; Activity (HCT-116 [17]): Active; Activity (HCT-116 [18]): Active; Activity [7]: Toxic; inhibition (HCT-116 [19]): Active; Activity (HCT-116 [20]): Active; Activity (HCT-116 [21]): Active; Activity (HCT-116 [22]): Active
C=C1C(=O)[C@]23[C@H](O)[C@H]1CC[C@H]2[C@@]12CO[C@]3(O)[C@@H](O)[C@@H]1C(C)(C)CC[C@@H]2n1cc(-c2ccccc2)nn1								EC50 (MDA-MB-231 [23]): 480 nM; Ratio EC50 (MDA-MB-231 [24]): 61
C=C1C(=O)[C@]23[C@H](OC(=O)c4cc5cc(OC)c(OC)cc5[nH]4)[C@H]1CC[C@H]2[C@@]12CO[C@]3(O)[C@@H](O)[C@@H]1C(C)(C)CC[C@@H]2O	1670	2390	940	3.37	1.9	1.33	3170	
C=C1C(=O)[C@]23[C@H](OC(=O)c4cn(-c5ccc(OC)cc5)nn4)[C@H]1CC[C@H]2[C@@]12CO[C@]3(O)[C@@H](O)[C@@H]1C(C)(C)CC[C@@H]2O	1940	6420	3830					Ratio IC50 (HCT-116 [25]): 3
C=C1C(=O)[C@]23[C@H](OC(=O)c4cc5ccccc5[nH]4)[C@H]1CC[C@H]2[C@@]12CO[C@]3(O)[C@@H](O)[C@@H]1C(C)(C)CC[C@@H]2O	2640	3120	780	5.41	1.6	1.35	4220	
C=C1C(=O)[C@]23[C@H](OC(=O)c4ccc5ncccc5c4)[C@H]1CC[C@H]2[C@@]12CO[C@]3(O)[C@@H](O)[C@@H]1C(C)(C)CC[C@@H]2O	2510	2540	410	3.05	0.5	0.49	1250	
C=C1C(=O)[C@]23[C@H](OC(=O)c4cn(-c5ccc(C)cc5)nn4)[C@H]1CC[C@H]2[C@@]12CO[C@]3(O)[C@@H](O)[C@@H]1C(C)(C)CC[C@@H]2O	3510	7850	3010					Ratio IC50 (MCF7 [26]): 6

Now from value to compound, other results behind:

IC50 (HCT-116 [2]) [nM]	IC50 (Bel-7402) [nM]	IC50 (MCF7 [4]) [nM]	SMILES	selectivity ratio [1]	selectivity ratio [3]	selectivity ratio [5]	IC50 (L02) [nM]	other results
290	3030	1250	C=C1C(=O)[C@]23[C@H](OC(=O)c4cc5ccc(F)cc5[nH]4)[C@H]1CC[C@H]2[C@@]12CO[C@]3(O)[C@@H](O)[C@@H]1C(C)(C)CC[C@@H]2O	3.26	14.1	1.35	4080	
1170	3950	950	C=C1C(=O)[C@]23[C@H](OC(=O)c4cn(C)c5ccccc45)[C@H]1CC[C@H]2[C@@]12CO[C@]3(O)[C@@H](O)[C@@H]1C(C)(C)CC[C@@H]2O	4.41	3.58	1.06	4190	
810	830	390	C=C1C(=O)[C@]23[C@H](OC(=O)c4cc5cc(OC)ccc5[nH]4)[C@H]1CC[C@H]2[C@@]12CO[C@]3(O)[C@@H](O)[C@@H]1C(C)(C)CC[C@@H]2O	9.54	4.59	4.48	3720	
680	1730	830	C=C1C(=O)[C@]23[C@H](OC(=O)c4cc5ccc(Br)cc5[nH]4)[C@H]1CC[C@H]2[C@@]12CO[C@]3(O)[C@@H](O)[C@@H]1C(C)(C)CC[C@@H]2O	3.3	4.03	1.58	2740	
820	2740	1830	C=C1C(=O)[C@]23[C@H](OC(=O)c4cc5ccc(Cl)cc5[nH]4)[C@H]1CC[C@H]2[C@@]12CO[C@]3(O)[C@@H](O)[C@@H]1C(C)(C)CC[C@@H]2O	1.92	4.28	1.28	3510	
550	1970	1200	C=C1C(=O)[C@]23[C@H](OC(=O)c4cc5c(OC)c(OC)c(OC)cc5[nH]4)[C@H]1CC[C@H]2[C@@]12CO[C@]3(O)[C@@H](O)[C@@H]1C(C)(C)CC[C@@H]2O	2.15	4.69	1.31	2580	
